Experimental data: ChEMBL document CHEMBL1268974, “Synthesis and antitumour activity of glycyrrhetinic acid derivatives” (Bioorg Med Chem, 2010)
Activity calls are given as the source filed them. The rule behind the calls is not given here.

Tests used:
Assay type in all cases: functional, cell-based
A549 [1] = assay: Cytotoxicity against human A549 cells after 96 hrs by SRB assay
[2] = Cytotoxicity against human Lipo cells after 96 hrs by SRB assay
DLD-1 = assay: Cytotoxicity against human DLD1 cells after 96 hrs by SRB assay
MCF7 = assay: Cytotoxicity against human MCF7 cells after 96 hrs by SRB assay
[3] = Cytotoxicity against human A253 cells after 96 hrs by SRB assay
8505C = assay: Cytotoxicity against human 8505C cells after 96 hrs by SRB assay
SW-1736 = assay: Cytotoxicity against human SW1736 cells after 96 hrs by SRB assay
A2780 = assay: Cytotoxicity against human A2780 cells after 96 hrs by SRB assay
HCT-8 = assay: Cytotoxicity against human HCT8 cells after 96 hrs by SRB assay; details: HCT-8, 96 h
HCT-116 = assay: Cytotoxicity against human HCT116 cells after 96 hrs by SRB assay; details: HCT-116, 96 h
A-431 = assay: Cytotoxicity against human A431 cells after 96 hrs by SRB assay; details: A-431, 96 h
SW480 = assay: Cytotoxicity against human SW480 cells after 96 hrs by SRB assay; details: SW480, 96 h
FaDu = assay: Cytotoxicity against human FADU cells after 96 hrs by SRB assay
HT-29 = assay: Cytotoxicity against human HT-29 cells after 96 hrs by SRB assay; details: HT-29, 96 h
[4] = Cytotoxicity against human 518A2 cells after 96 hrs by SRB assay; details: 518A2, 96 h
A549 [5] = assay: Induction of apoptosis in human A549 cells at IC90 concentration after 24 to 48 hrs using acridine orange/ethidium bromide dye by fluorescence microscopic analysis
How it was run: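 About 500,000 cells were seeded in flasks and grown for 24 h, then the medium was replaced with compound-containing medium. After 24–48 h, floating cells in the supernatant were pelleted, washed and resuspended in PBS, mixed with acridine orange/ethidium bromide and examined by fluorescence microscopy. Green nuclear fluorescence was scored as apoptotic and red nuclei as necrotic.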

| Compound | IC50 (A549 [1]; Homo sapiens, A549, 96 h) [µM] | IC50 ([2]; Homo sapiens, Lipo, 96 h) [µM] | IC50 (DLD-1; Homo sapiens, DLD-1, 96 h) [µM] | IC50 (MCF7; Homo sapiens, MCF7, 96 h) [µM] | IC50 ([3]; Homo sapiens, A253, 96 h) [µM] | IC50 (8505C; Homo sapiens, 8505C, 96 h) [µM] | IC50 (SW-1736; Homo sapiens, SW-1736, 96 h) [µM] | IC50 (A2780; Homo sapiens, A2780, 96 h) [µM] | also measured |
| --- | --- | --- | --- | --- | --- | --- | --- | --- | --- |
| COC(=O)[C@@]1(C)CC[C@]2(C)CC[C@]3(C)C(=CC(=O)[C@@H]4[C@@]5(C)CC[C@H](OC(=O)[C@H](C)N)C(C)(C)[C@@H]5CC[C@]43C)[C@@H]2C1 [listing 1 of 3 here] | – | – | – | – | – | – | – | – | IC50 (A549 [1]; a549): 3.52 µM; IC50 ([2]; lipo): 3.52 µM; IC50 (DLD-1; dld-1): 3.61 µM; IC50 (MCF7; mcf7): 3.89 µM; IC50 ([3]; a253): 3.5 µM; IC50 (8505C; 8505c): 3.58 µM; IC50 (SW-1736; sw-1736): 3.98 µM; IC50 (A2780; a2780): 2.31 µM |
| CC(C)OC(=O)[C@@]1(C)CC[C@]2(C)CC[C@]3(C)C(=CC(=O)[C@@H]4[C@@]5(C)CC[C@H](OC(=O)[C@H](C)N)C(C)(C)[C@@H]5CC[C@]43C)[C@@H]2C1 | 3.43 | 3.53 | 5.54 | 3.52 | 3.51 | 3.49 | 3.54 | 2.08 | IC50 (HCT-8): 5.13 µM; IC50 (HCT-116): 5.03 µM; IC50 (A-431): 3.49 µM; IC50 (SW480): 3.5 µM; IC50 (FaDu): 5.39 µM; IC50 (HT-29): 4.6 µM; IC50 [4]: 5.09 µM |
| CC(C)OC(=O)[C@@]1(C)CC[C@]2(C)CC[C@]3(C)C(=CC(=O)[C@@H]4[C@@]5(C)CC[C@H](OC(=O)CN)C(C)(C)[C@@H]5CC[C@]43C)[C@@H]2C1 | 2.65 | 2.74 | 2.54 | – | 2.01 | 2.76 | – | 2.24 | – |
| CCOC(=O)[C@@]1(C)CC[C@]2(C)CC[C@]3(C)C(=CC(=O)[C@@H]4[C@@]5(C)CC[C@H](OC(=O)[C@H](C)N)C(C)(C)[C@@H]5CC[C@]43C)[C@@H]2C1 | 3.43 | 2.74 | 3.72 | 3.55 | 2.33 | 3.87 | 2.92 | 2.59 | IC50 (HCT-8): 2.21 µM; IC50 (HCT-116): 2.82 µM; IC50 (A-431): 2.27 µM; IC50 (SW480): 2.79 µM; IC50 (FaDu): 4.25 µM; IC50 (HT-29): 2.5 µM; IC50 [4]: 2.72 µM |
| CC1(C)[C@@H](OC(=O)CN)CC[C@]2(C)[C@H]3C(=O)C=C4[C@@H]5C[C@@](C)(C(=O)OCc6ccccc6)CC[C@]5(C)CC[C@@]4(C)[C@]3(C)CC[C@@H]12 | 5.07 | 4.81 | 4.54 | – | 5.03 | 4.79 | – | 3.54 | – |
| COC(=O)[C@@]1(C)CC[C@]2(C)CC[C@]3(C)C(=CC(=O)[C@@H]4[C@@]5(C)CC[C@H](OC(=O)[C@H](C)N)C(C)(C)[C@@H]5CC[C@]43C)[C@@H]2C1 [listing 2 of 3 here] | 2.77 | 4.3 | 4.49 | 3.54 | 3.61 | 4.31 | 3.22 | 2.98 | IC50 (HCT-8): 2.8 µM; IC50 (HCT-116): 2.74 µM; IC50 (A-431): 3.48 µM; IC50 (SW480): 3.52 µM; IC50 (FaDu): 4.52 µM; IC50 (HT-29): 2.87 µM; IC50 [4]: 3.54 µM |
| CC1(C)[C@@H](OC(=O)CN)CC[C@]2(C)[C@H]3C(=O)C=C4[C@@H]5C[C@@](C)(C(=O)O)CC[C@]5(C)CC[C@@]4(C)[C@]3(C)CC[C@@H]12 | > 30 | > 30 | > 30 | – | > 30 | > 30 | – | > 30 | – |
| CC(C)OC(=O)[C@@]1(C)CC[C@]2(C)CC[C@]3(C)C(=CC(=O)[C@@H]4[C@@]5(C)CC[C@H](OC(=O)CCN)C(C)(C)[C@@H]5CC[C@]43C)[C@@H]2C1 | 1.78 | 3.49 | 3.52 | – | 2.68 | 1.96 | – | 1.31 | – |
| COC(=O)[C@@]1(C)CC[C@]2(C)CC[C@]3(C)C(=CC(=O)[C@@H]4[C@@]5(C)CC[C@H](OC(=O)CN)C(C)(C)[C@@H]5CC[C@]43C)[C@@H]2C1 [listing 1 of 3 here] | – | – | – | – | – | – | – | – | Activity (A549 [5]): Active |
| CCOC(=O)[C@@]1(C)CC[C@]2(C)CC[C@]3(C)C(=CC(=O)[C@@H]4[C@@]5(C)CC[C@H](OC(=O)CN)C(C)(C)[C@@H]5CC[C@]43C)[C@@H]2C1 | 5.39 | 4.32 | 5.61 | – | 3.59 | 5.32 | – | 3.9 | – |
| COC(=O)[C@@]1(C)CC[C@]2(C)CC[C@]3(C)C(=CC(=O)[C@@H]4[C@@]5(C)CC[C@H](OC(=O)[C@@H](C)N)C(C)(C)[C@@H]5CC[C@]43C)[C@@H]2C1 | 2.26 | 3.56 | 3.35 | 2.25 | 2.26 | 2.92 | 2.25 | 2.24 | IC50 (HCT-8): 2.26 µM; IC50 (HCT-116): 2.25 µM; IC50 (A-431): 2.36 µM; IC50 (SW480): 3.52 µM; IC50 (FaDu): 2.25 µM; IC50 (HT-29): 2.8 µM; IC50 [4]: 2.26 µM |
| COC(=O)[C@@]1(C)CC[C@]2(C)CC[C@]3(C)C(=CC(=O)[C@@H]4[C@@]5(C)CC[C@H](OC(=O)CN)C(C)(C)[C@@H]5CC[C@]43C)[C@@H]2C1 [listing 2 of 3 here] | – | – | – | – | – | – | – | – | IC50 (A549 [1]; a549): 5.54 µM; IC50 ([2]; lipo): 5.92 µM; IC50 (DLD-1; dld-1): 6.42 µM; IC50 (MCF7; mcf7): 5.73 µM; IC50 ([3]; a253): 5.5 µM; IC50 (8505C; 8505c): 5.71 µM; IC50 (SW-1736; sw-1736): 5.62 µM; IC50 (A2780; a2780): 4.32 µM |
| C[C@H](N)C(=O)O[C@H]1CC[C@]2(C)[C@H]3C(=O)C=C4[C@@H]5C[C@@](C)(C(=O)O)CC[C@]5(C)CC[C@@]4(C)[C@]3(C)CC[C@H]2C1(C)C | > 30 | > 30 | > 30 | – | > 30 | > 30 | – | > 30 | – |
| COC(=O)[C@@]1(C)CC[C@]2(C)CC[C@]3(C)C(=CC(=O)[C@@H]4[C@@]5(C)CC[C@H](OC(=O)[C@H](C)N)C(C)(C)[C@@H]5CC[C@]43C)[C@@H]2C1 [listing 3 of 3 here] | – | – | – | – | – | – | – | – | Activity (A549 [5]): Active |
| CC1(C)[C@@H](OC(=O)CCN)CC[C@]2(C)[C@H]3C(=O)C=C4[C@@H]5C[C@@](C)(C(=O)O)CC[C@]5(C)CC[C@@]4(C)[C@]3(C)CC[C@@H]12 | > 30 | > 30 | > 30 | – | > 30 | > 30 | – | > 30 | – |
| COC(=O)[C@@]1(C)CC[C@]2(C)CC[C@]3(C)C(=CC(=O)[C@@H]4[C@@]5(C)CC[C@H](OC(=O)CN)C(C)(C)[C@@H]5CC[C@]43C)[C@@H]2C1 [listing 3 of 3 here] | 6.42 | 7.54 | 8.59 | 7.1 | 6.26 | 7.45 | 6.33 | 5.99 | – |
| CCOC(=O)[C@@]1(C)CC[C@]2(C)CC[C@]3(C)C(=CC(=O)[C@@H]4[C@@]5(C)CC[C@H](OC(=O)CCN)C(C)(C)[C@@H]5CC[C@]43C)[C@@H]2C1 | 2.18 | 2.38 | 2.74 | – | 2.23 | 2.32 | – | 1.77 | – |
| CC1(C)[C@@H](OC(=O)CCN)CC[C@]2(C)[C@H]3C(=O)C=C4[C@@H]5C[C@@](C)(C(=O)OCc6ccccc6)CC[C@]5(C)CC[C@@]4(C)[C@]3(C)CC[C@@H]12 | 2.76 | 3.25 | 4.54 | – | 3.05 | 3.19 | – | 1.73 | – |
| CCOC(=O)[C@@]1(C)CC[C@]2(C)CC[C@]3(C)C(=CC(=O)[C@@H]4[C@@]5(C)CC[C@H](OC(=O)[C@@H](C)N)C(C)(C)[C@@H]5CC[C@]43C)[C@@H]2C1 | 4.35 | 4.13 | 4.49 | 3.55 | 2.55 | 4.43 | 4.11 | 3.26 | IC50 (HCT-8): 2.42 µM; IC50 (HCT-116): 4.25 µM; IC50 (A-431): 2.76 µM; IC50 (SW480): 3.32 µM; IC50 (FaDu): 3.9 µM; IC50 (HT-29): 4.38 µM; IC50 [4]: 2.76 µM |
| C[C@H](N)C(=O)O[C@H]1CC[C@]2(C)[C@H]3C(=O)C=C4[C@@H]5C[C@@](C)(C(=O)OCc6ccccc6)CC[C@]5(C)CC[C@@]4(C)[C@]3(C)CC[C@H]2C1(C)C | 3.51 | 3.57 | 5.02 | – | 3.49 | 3.1 | – | 2.85 | – |
| COC(=O)[C@@]1(C)CC[C@]2(C)CC[C@]3(C)C(=CC(=O)[C@@H]4[C@@]5(C)CC[C@H](OC(=O)CCN)C(C)(C)[C@@H]5CC[C@]43C)[C@@H]2C1 [listing 1 of 2 here] | 2.4 | 2.52 | 2.51 | 2.5 | 2.5 | 2.55 | 1.82 | 1.72 | – |
| COC(=O)[C@@]1(C)CC[C@]2(C)CC[C@]3(C)C(=CC(=O)[C@@H]4[C@@]5(C)CC[C@H](OC(=O)CCN)C(C)(C)[C@@H]5CC[C@]43C)[C@@H]2C1 [listing 2 of 2 here] | – | – | – | – | – | – | – | – | IC50 (A549 [1]; a549): 1.61 µM; IC50 ([2]; lipo): 3.55 µM; IC50 (DLD-1; dld-1): 3.52 µM; IC50 (MCF7; mcf7): 2.43 µM; IC50 ([3]; a253): 2.51 µM; IC50 (8505C; 8505c): 2.51 µM; IC50 (SW-1736; sw-1736): 2.48 µM; IC50 (A2780; a2780): 1.56 µM |
